ChEMBL document CHEMBL1150309, “Design, synthesis, and biological evaluation of thiophene analogues of chalcones” (Bioorg Med Chem, 2008)

Key:
L1210 = test: Antiproliferative activity against mouse L1210 cells after 2 days; format: functional, cell-based; conditions: L1210, 48 h
Outline: (§1)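 Cells suspended at 300,000–500,000 cells/mL of culture medium and mixed 1:1 with dilutions of compound. Incubated 2 days at 37 °C, then cell number counted with a Coulter counter. IC50 is the concentration giving 50% inhibition of proliferation. Values are means from dose–response curves of at least three independent experiments.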

FM3A = test: Antiproliferative activity against mouse FM3A cells after 2 days; format: functional, cell-based; conditions: 48 h; outline: as §1
MOLT-4 = test: Antiproliferative activity against human MOLT4 cells after 2 days; format: functional, cell-based; conditions: MOLT-4, 48 h; outline: as §1
CCRF-CEM = test: Antiproliferative activity against human CEM cells after 2 days; format: functional, cell-based; conditions: 48 h; outline: as §1
HeLa = test: Antiproliferative activity against human HeLa cells after 2 days; format: functional, cell-based; conditions: 48 h; outline: as §1
[1] = Inhibition of bovine brain tubulin polymerization for 20 mins; parameters: species or system Bos taurus
Outline: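 Bovine brain tubulin (10 µM) preincubated with varying compound concentrations in glutamate buffer at 30 °C, then cooled to 0 °C. GTP added and mixtures warmed to 30 °C in cuvettes while assembly was followed by turbidity. IC50 is the concentration that halves the extent of assembly after 20 min.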

Bos taurus = species: Bos taurus; test: Displacement of [3H]colchicine from bovine brain tubulin at 1 uM
Outline: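 Bovine brain tubulin (1 µM) incubated with compound at 1 µM and [³H]colchicine at 5 µM. Result is reported as percent inhibition of colchicine binding.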

K562 [2] = test: Cell cycle arrest in human K562 cells assessed as accumulation at G2/M phase at 1.0 uM after 24 hrs by flow cytometry; format: functional
K562 [3] = test: Cell cycle arrest in human K562 cells assessed as accumulation at G0/G1 phase at 1.0 uM after 24 hrs by flow cytometry; format: functional
K562 [4] = test: Cell cycle arrest in human K562 cells assessed as accumulation at S phase at 1.0 uM after 24 hrs by flow cytometry; format: functional
K562 [5] = test: Cell cycle arrest in human K562 cells assessed as accumulation at G2/M phase at 2.2 uM after 24 hrs by flow cytometry; format: functional
K562 [6] = test: Cell cycle arrest in human K562 cells assessed as accumulation at G0/G1 phase at 2.2 uM after 24 hrs by flow cytometry; format: functional
K562 [7] = test: Cell cycle arrest in human K562 cells assessed as accumulation at S phase at 2.2 uM after 24 hrs by flow cytometry; format: functional
K562 [8] = test: Cell cycle arrest in human K562 cells assessed as accumulation at G2/M phase at 1.3 uM after 24 hrs by flow cytometry; format: functional
K562 [9] = test: Cell cycle arrest in human K562 cells assessed as accumulation at G0/G1phase at 1.3 uM after 24 hrs by flow cytometry; format: functional
K562 [10] = test: Cell cycle arrest in human K562 cells assessed as accumulation at S phase at 1.3 uM after 24 hrs by flow cytometry; format: functional
K562 [11] = test: Cell cycle arrest in human K562 cells assessed as accumulation at G2/M phase at 2.1 uM after 24 hrs by flow cytometry; format: functional
K562 [12] = test: Cell cycle arrest in human K562 cells assessed as accumulation at G0/G1 phase at 2.1uM after 24 hrs by flow cytometry; format: functional
K562 [13] = test: Cell cycle arrest in human K562 cells assessed as accumulation at S phase at 2.1uM after 24 hrs by flow cytometry; format: functional

Compound | IC50 (L1210) | IC50 (FM3A) | IC50 (MOLT-4) | IC50 (CCRF-CEM) | IC50 (HeLa) | IC50 [1] | inhibition (Bos taurus) | further results
COc1cc(C(=O)c2ccc(-c3ccccc3F)s2)cc(OC)c1OC | 0.52 µM | 0.87 µM | 0.33 µM | 0.48 µM | 1.4 µM | 2 µM | 66% | Activity (K562 [2]): 81%; Activity (K562 [3]): 8%; Activity (K562 [4]): 11%
COc1ccccc1/C=C/C(=O)c1cc(OC)c(OC)c(OC)c1 | 2.1 µM | 7.9 µM | 1.9 µM | 1.8 µM | 1.4 µM |  |  | 
COc1cc(C(=O)c2ccc(-c3ccc(F)cc3)s2)cc(OC)c1OC | 0.59 µM | 1.1 µM | 0.4 µM | 0.56 µM | 0.3 µM | 1.1 µM | 66% | Activity (K562 [5]): 21%; Activity (K562 [6]): 48%; Activity (K562 [7]): 31%
COc1cc(C(=O)c2ccc(-c3ccccc3)s2)cc(OC)c1OC | 0.56 µM | 0.46 µM | 0.4 µM | 0.48 µM | 0.31 µM | 1.5 µM | 74% | Activity (K562 [8]): 18%; Activity (K562 [9]): 34%; Activity (K562 [10]): 48%
COc1cc(C(=O)c2ccc(-c3cccc(F)c3)s2)cc(OC)c1OC | 2.4 µM | 5.6 µM | 1.2 µM | 2.1 µM | 1.7 µM |  |  | 
COc1cc(C(=O)c2ccc(-c3ccc([N+](=O)[O-])cc3)s2)cc(OC)c1OC | > 10 µM | > 10 µM | > 10 µM | > 10 µM | > 10 µM |  |  | 
COc1cc(C(=O)/C=C/c2ccccc2)cc(OC)c1OC | > 10 µM | > 10 µM | > 10 µM | > 10 µM | > 10 µM |  |  | 
COc1ccc(-c2ccc(C(=O)c3cc(OC)c(OC)c(OC)c3)s2)cc1 | 2.3 µM | 2.4 µM | 0.46 µM | 2.2 µM | 1 µM |  |  | 
COc1cc(C(=O)/C=C/c2ccc(Cl)cc2)cc(OC)c1OC | > 10 µM | > 10 µM | > 10 µM | > 10 µM | > 10 µM |  |  | 
COc1ccc(-c2ccc(C(=O)c3cc(OC)c(OC)c(OC)c3)s2)cc1OC | 0.52 µM | 0.96 µM | 0.38 µM | 0.54 µM | 0.5 µM | 3 µM | 28% | Activity (K562 [11]): 57%; Activity (K562 [12]): 16%; Activity (K562 [13]): 27%
COc1ccc(/C=C\c2cc(OC)c(OC)c(OC)c2)cc1O [COMBRETASTATIN A4] |  |  |  |  |  | 1.4 µM |  | 
COc1cccc(-c2ccc(C(=O)c3cc(OC)c(OC)c(OC)c3)s2)c1 | 2.5 µM | 2.4 µM | 1.8 µM | 2 µM | 1.4 µM |  |  | 
